From PMC4902274 (Hypertension, 2014)

Experiments:
[1] = tested on: SH-SY5Y cells; experiment: Intracellular calcium / calcium influx in SH-SY5Y cells; type: cell-based, human; details: for inhibition of prorenin-induced calcium influx: 1 μmol/L inhibitor
[2] = tested on: PRR; details: cited from earlier work
[3] = tested on: hypertensive RA mice; details: systemic enalapril; cited from earlier work
[4] = tested on: DOCA-salt hypertension, mice; details: icv infusion of losartan; cited from earlier work
[5] = tested on: prorenin-induced hypertension, C57Bl/6J mice; details: cited from earlier work
[6] = tested on: ERK-1/2 phosphorylation, Neuro-2A cells; experiment: ERK-1/2 phosphorylation in Neuro-2A cells; type: cell-based, mouse
Summary of the method: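 Neuro-2A cells were kept in serum-free medium overnight, then pretreated with losartan 10 μmol/L for 30 minutes. They were then exposed for 15 minutes to prorenin (4 nmol/L), HRP (1 μmol/L) or test peptide (1 μmol/L). Total and phosphorylated ERK-1/2 were measured by Western blot. PRR knockdown cells were transfected with AAV-PRR-shRNA for 3 days.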

[7] = tested on: normotensive SHAM mice; experiment: Acute intracerebroventricular infusion, BP in normotensive SHAM mice; type: in vivo, mouse; details: icv PRO20 1 mmol/L or losartan 3 mmol/L, n=4
[8] = tested on: DOCA-salt hypertensive mice; type: in vivo, mouse; details: losartan 3 mmol/L, 10-minute icv infusion, n=5
Summary of the method: (§1)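 Test compound, scrambled peptide (1 mmol/L, control) or losartan was infused intracerebroventricularly over 10 minutes into hypertensive mice. BP was traced in real time before, during and after the infusion. The read-out was change in mean arterial pressure (ΔMAP).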

[9] = tested on: hypertensive RA mice; experiment: Acute intracerebroventricular infusion, BP in renin-angiotensinogen; type: in vivo, mouse; details: losartan 3 mmol/L, 10-minute icv infusion, n=4
Summary of the method: as §1

[10] = tested on: spontaneously hypertensive rats; details: cited from earlier work
[11] = tested on: prorenin; details: cited from earlier work
[12] = tested on: diabetic hypertensive rats; details: cited from earlier work
[13] = tested on: ERK-1/2; details: cited from earlier work
[14] = tested on: diabetic nephropathy; details: cited from earlier work
[15] = target: (pro)renin receptor (PRR), human brain (Homo sapiens, UniProt O75787); experiment: PRO20-FITC fluorescence binding to human brain sections; details: PRO20-FITC 1 nmol/L, unlabeled human prorenin 1 μmol/L, human PVN
Summary of the method: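 Human PVN sections were incubated with FITC-labelled test peptide, 1 nmol/L with or without unlabelled human prorenin 1 μmol/L. For a concentration series (0.2, 0.5, 1, 2, 5 nmol/L), n=5–6 per concentration. Nuclei were stained with DAPI. Relative fluorescence units were total fluorescence density minus background in each image.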

[16] = tested on: plasminogen-activator inhibitor 1 release; details: prorenin 4 nmol/L; cited from earlier work
[17] = tested on: prorenin-induced hypertension, C57Bl/6J mice; experiment: Pressor response to acute intracerebroventricular infusion of mouse prorenin; type: in vivo; details: mouse prorenin 2.4 μmol/L + scrambled peptide 100 μmol/L, 3 μL/min for 10 minutes, icv
[18] = target: (pro)renin receptor (PRR), mouse brain (Mus musculus, UniProt Q9CYN9); experiment: PRO20-FITC fluorescence binding to mouse brain sections; details: PRO20-FITC 5 nmol/L, unlabeled mouse prorenin 1 μmol/L, mouse PVN
Summary of the method: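 Mouse PVN sections were incubated with FITC-labelled test peptide, 5 nmol/L with or without unlabelled mouse prorenin 1 μmol/L. For a concentration series (1, 2, 5, 10, 20 nmol/L), n=5–6 per concentration. PVN from neuron-specific PRR-knockout mice was also examined. Nuclei were stained with DAPI. Relative fluorescence units were total fluorescence density minus background per image.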

[19] = human prorenin 4 nmol/L, n=7–11/group

(pro)renin receptor (PRR), mouse brain, sequence (Q9CYN9 18-350): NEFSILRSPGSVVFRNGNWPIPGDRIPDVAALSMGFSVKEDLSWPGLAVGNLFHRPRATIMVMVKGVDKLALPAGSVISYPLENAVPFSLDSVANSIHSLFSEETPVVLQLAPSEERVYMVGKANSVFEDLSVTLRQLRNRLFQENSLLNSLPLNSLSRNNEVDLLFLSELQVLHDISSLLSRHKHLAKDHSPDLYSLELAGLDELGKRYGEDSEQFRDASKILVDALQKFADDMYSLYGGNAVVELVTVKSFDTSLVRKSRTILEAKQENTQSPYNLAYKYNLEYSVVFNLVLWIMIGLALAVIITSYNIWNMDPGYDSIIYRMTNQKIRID
(pro)renin receptor (PRR), human brain, sequence (O75787 17-350): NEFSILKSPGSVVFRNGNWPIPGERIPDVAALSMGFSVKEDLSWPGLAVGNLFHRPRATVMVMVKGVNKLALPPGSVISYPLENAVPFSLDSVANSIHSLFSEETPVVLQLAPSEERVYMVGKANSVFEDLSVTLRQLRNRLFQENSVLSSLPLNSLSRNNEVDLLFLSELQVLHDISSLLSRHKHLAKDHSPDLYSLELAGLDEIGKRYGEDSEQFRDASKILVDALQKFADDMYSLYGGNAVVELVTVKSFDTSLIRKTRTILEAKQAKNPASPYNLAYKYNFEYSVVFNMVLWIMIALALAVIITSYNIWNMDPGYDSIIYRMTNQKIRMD

## Nc1ncnc2c1ncn2[C@@H]1O[C@H](COP(=O)(O)OP(=O)(O)OP(=O)(O)O)[C@@H](O)[C@H]1O [ATP]
[1]; ATP 1 μmol/L, Fluo-4-AM, n=7–11/group
  intracellular calcium in SH-SY5Y cells: increased intracellular calcium

## COCCCOc1cc(C[C@@H](C[C@H](N)[C@@H](O)C[C@H](C(=O)NCC(C)(C)C(N)=O)C(C)C)C(C)C)ccc1OC [aliskiren]
[2]
  effect on renin or prorenin binding to the PRR: does not alter renin or prorenin binding to the PRR

## C[C@H](CS)C(=O)N1CCC[C@H]1C(=O)O [captopril]
[1]; [19]
  inhibition of prorenin-induced calcium influx: completely blocked

## CCOC(=O)[C@H](CCc1ccccc1)N[C@@H](C)C(=O)N1CCC[C@H]1C(=O)O [enalapril]
[3]
  effect on BP in RA mice, systemic: did not normalize BP

## CCCCc1nc(Cl)c(CO)n1Cc1ccc(-c2ccccc2-c2nn[nH]n2)cc1 [losartan]
[4]
  effect on development of DOCA-salt hypertension: totally prevents the development of DOCA-salt hypertension
[5]; icv infusion of losartan
  effect on prorenin-induced hypertension: abolishes prorenin-induced hypertension
[1]; [19]
  inhibition of prorenin-induced calcium influx: completely blocked
[1]; losartan 1 μmol/L vs Ang II 10 nmol/L, n=7–11/group
  inhibition of Ang II-induced intracellular calcium increase: blocked
[6]; losartan, prorenin
  inhibition of prorenin-induced ERK-1/2 phosphorylation: partially blocked
[7]
  effect on MAP in normotensive mice: did not alter MAP
[8]
  effect on mean arterial BP (MAP): reduced mean arterial BP
[9]
  effect on mean arterial BP (MAP): reduced mean arterial BP

## Ang II: major bioactive peptide of the RAS
[1]; Ang II 10 nmol/L, Fluo-4-AM, n=7–11/group
  intracellular calcium in SH-SY5Y cells: increased intracellular calcium levels

## RILLKKMPSV [HRP]
[10]
  effect on cardiac fibrosis: attenuates the development of cardiac fibrosis
[6]; PRO20 or HRP alone, 1 μmol/L, 15 minutes, losartan 10 μmol/L
  phosphorylated ERK-1/2 levels, peptide alone: unaffected
[11]
  conformational change and nonproteolytic activation of prorenin on binding to PRR: inhibits the conformational change and nonproteolytic activation of prorenin
[12]
  effect on beneficial effects of aliskiren on vascular dysfunction: counteracts the beneficial effects of aliskiren
[13]
  ERK-1/2 phosphorylation in the retina: increases phosphorylation of extracellular signal–regulated protein kinase 1 and 2
[14]; development
  effect on diabetic nephropathy in rats: prevent the development of diabetic nephropathy in rats without affecting hyperglycemia
[14]; established
  effect on established diabetic nephropathy in rats: induce regression of established diabetic nephropathy
[2]
  inhibition of binding of prorenin to the PRR: no direct inhibitory effect on the binding of prorenin to the PRR

B1: human prorenin: unlabeled human prorenin (protein, UniProt P00797 24-406, looked up)
pro-form: LPTDTTTFKRIFLKRMPSIRESLKERGVDMARLGPEWSQPMKRLTLGNTTSSVILTNYMDTQYYGEIGIGTPPQTFKVVFDTGSSNVWVPSSKCSRLYTACVYHKLFDASDSSSYKHNGTELTLRYSTGTVSGFLSQDIITVGGITVTQMFGEVTEMPALPFMLAEFDGVVGMGFIEQAIGRVTPIFDNIISQGVLKEDVFSFYYNRDSENSQSLGGQIVLGGSDPQHYEGNFHYINLIKTGVWQIQMKGVSVGSSTLLCEDGCLALVDTGASYISGSTSSIEKLMEALGAKKRLFDYVVKCNEGPTLPDISFHLGGKEYTLTSADYVFQESYSSKKLCTLAIHAMDIPPPTGPTWALGATFIRKFYTEFDRRNNRIGFALAR
modifications: pro-form
[1]; [19]
  intracellular calcium in SH-SY5Y cells: increased neuronal intracellular calcium
[1]; human prorenin vs Ang II, SH-SY5Y cells
  calcium influx induced relative to Ang II: to a degree similar to that of Ang II
[15]
  inhibition of PRO20-FITC binding by unlabeled prorenin: eliminated PRO20-FITC binding

B2: prorenin: prorenin; species not stated at the place (protein, UniProt P00797 24-406, looked up)
pro-form: B1 pro-form
modifications: pro-form
[6]; prorenin alone, serum-free medium
  ERK-1/2 phosphorylation: markedly increased ERK-1/2 phosphorylation
[16]
  Ang II-dependent plasminogen-activator inhibitor 1 release: increased Ang II–dependent plasminogen-activator inhibitor 1 release

B3: mouse prorenin: unlabeled mouse prorenin (protein, UniProt P06281 22-402, looked up)
pro-form: LPTRTATFERIPLKKMPSVREILEERGVDMTRLSAEWGVFTKRPSLTNLTSPVVLTNYLNTQYYGEIGIGTPPQTFKVIFDTGSANLWVPSTKCSRLYLACGIHSLYESSDSSSYMENGSDFTIHYGSGRVKGFLSQDSVTVGGITVTQTFGEVTELPLIPFMLAKFDGVLGMGFPAQAVGGVTPVFDHILSQGVLKEEVFSVYYNRGSHLLGGEVVLGGSDPQHYQGNFHYVSISKTDSWQITMKGVSVGSSTLLCEEGCAVVVDTGSSFISAPTSSLKLIMQALGAKEKRIEEYVVNCSQVPTLPDISFDLGGRAYTLSSTDYVLQYPNRRDKLCTLALHAMDIPPPTGPVWVLGATFIRKFYTEFDRHNNRIGFALAR
modifications: pro-form
[5]; icv mouse prorenin 2.4 μmol/L, conscious wild-type C57Bl/6J mice
  BP in conscious wild-type mice: increases BP
[17]
  BP during intracerebroventricular infusion of prorenin: induced a rapid increase in BP
[18]
  inhibition of PRO20-FITC binding by unlabeled prorenin: completely blocked
